# Measurements reported in PubChem BioAssay AID652138 (The Scripps Research Institute Molecular Screening Center, 2013).
# Active and inactive are the calls of the source.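 Rule for the calls: active = IC50 at or below 10 µM, the dose giving half-maximal inhibition of the luminescence signal; inactive = IC50 above 10 µM.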
# Molecular target: Perilipin-5 (Homo sapiens) + 1-acylglycerol-3-phosphate O-acyltransferase ABHD5 (Homo sapiens) (UniProt Q00G26+Q8WTS1)
# Test: inhibition of ABHD5 association with MLDP – biochemical, luminescence, dose response, round 3, late-stage follow-up (AID 652138)
# Conditions: split G. princeps luciferase complementation, 4 h
# Method in brief: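 System: split Gaussia princeps luciferase complementation, LucC-tagged ABHD5 with LucN-tagged MLDP; Times: 4 h interaction at 25 °C, then 30 min substrate; Benchmarks: DMSO as low control, 25 µM trans-chalcone as high control; Dosing: 10 points, 1:3 steps, up to 40 µM; Technique: coelenterazine luminescence.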
# Chain of Perilipin-5 (Homo sapiens) + 1-acylglycerol-3-phosphate O-acyltransferase ABHD5 (Homo sapiens) (Q00G26 whole entry, looked up): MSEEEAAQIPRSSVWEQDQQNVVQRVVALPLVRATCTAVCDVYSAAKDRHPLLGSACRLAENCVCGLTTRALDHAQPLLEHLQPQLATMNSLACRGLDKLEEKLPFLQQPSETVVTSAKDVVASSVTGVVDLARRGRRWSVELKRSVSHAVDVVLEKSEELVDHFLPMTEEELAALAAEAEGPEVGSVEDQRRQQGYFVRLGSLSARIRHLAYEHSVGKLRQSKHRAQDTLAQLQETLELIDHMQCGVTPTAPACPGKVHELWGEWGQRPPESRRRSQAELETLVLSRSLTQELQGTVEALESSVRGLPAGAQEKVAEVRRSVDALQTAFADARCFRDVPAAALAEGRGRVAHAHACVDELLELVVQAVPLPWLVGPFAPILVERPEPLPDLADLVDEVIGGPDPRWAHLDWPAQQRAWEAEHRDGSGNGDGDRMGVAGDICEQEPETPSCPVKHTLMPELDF
# Chain of Perilipin-5 (Homo sapiens) + 1-acylglycerol-3-phosphate O-acyltransferase ABHD5 (Homo sapiens) (Q8WTS1 whole entry, looked up): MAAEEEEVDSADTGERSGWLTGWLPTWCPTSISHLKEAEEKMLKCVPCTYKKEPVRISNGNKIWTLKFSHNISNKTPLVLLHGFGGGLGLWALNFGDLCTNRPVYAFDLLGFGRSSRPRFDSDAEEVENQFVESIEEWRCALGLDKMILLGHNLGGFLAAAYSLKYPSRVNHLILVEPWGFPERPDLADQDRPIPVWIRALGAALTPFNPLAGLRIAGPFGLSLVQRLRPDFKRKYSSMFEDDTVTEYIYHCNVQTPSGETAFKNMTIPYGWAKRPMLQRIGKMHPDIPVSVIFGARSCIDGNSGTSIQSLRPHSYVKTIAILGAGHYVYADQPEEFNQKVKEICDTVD
row,IC50,Compound
1,3.32 µM,CCCCCNC(=O)Nc1ccc2c(c1)N(C)C(=O)c1ccccc1S2
2,inactive,Cc1ccc2c(CC(=O)N3CCN(S(=O)(=O)c4ccc5c(c4)OCCO5)CC3)coc2c1
3,7.78 µM,CCCCCCCNC(=O)Nc1ccc2c(c1)N(C)C(=O)c1ccccc1S2
4,4.04 µM,CN1C(=O)c2ccccc2Sc2ccc(NC(=O)NCCCc3ccccc3)cc21
5,inactive,CCCCNC(=O)Nc1ccc2c(c1)N(C)C(=O)c1ccccc1S2
6,4.71 µM,CCCCCCNC(=O)Nc1ccc2c(c1)N(C)C(=O)c1ccccc1S2
